Data taken from ChEMBL document CHEMBL1759994, “The discovery and synthesis of potent zwitterionic inhibitors of renin” (Bioorg Med Chem Lett, 2011).

What was measured:
[1] = target: T1, Renin (Homo sapiens, UniProt P00797); assay: Inhibition of human recombinant renin in PBS buffer using tetradecapeptide at pH 7.4
T1 sequence (P00797 whole entry): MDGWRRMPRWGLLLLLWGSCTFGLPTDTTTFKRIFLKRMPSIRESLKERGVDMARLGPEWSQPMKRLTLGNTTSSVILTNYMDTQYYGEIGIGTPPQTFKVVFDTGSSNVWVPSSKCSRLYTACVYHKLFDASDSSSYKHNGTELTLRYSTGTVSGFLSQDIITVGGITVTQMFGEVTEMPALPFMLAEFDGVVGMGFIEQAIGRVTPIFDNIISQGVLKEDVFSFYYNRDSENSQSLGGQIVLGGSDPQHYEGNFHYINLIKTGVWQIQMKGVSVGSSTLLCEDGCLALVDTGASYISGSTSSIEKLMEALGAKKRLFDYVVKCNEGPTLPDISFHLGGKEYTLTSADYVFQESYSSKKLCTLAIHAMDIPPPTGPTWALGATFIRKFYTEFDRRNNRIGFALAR

[2] = Oral bioavailability in Beagle dog at 3 mg/kg in 0.5% methocel; assay type: ADME, organism-based, Canis lupus familiaris; conditions: in vivo
[3] = target: T2, Cytochrome P450 3A4 (Homo sapiens, UniProt P08684); assay: Inhibition of human CYP3A4 in human liver microsomes assessed as formation of 6beta-hydroxy-testosterone using testosterone as substrate by high throughput mass spectrometry preincubated for 30 mins in presence of NADPH; assay type: ADME, Microsome
T2 sequence (P08684 whole entry): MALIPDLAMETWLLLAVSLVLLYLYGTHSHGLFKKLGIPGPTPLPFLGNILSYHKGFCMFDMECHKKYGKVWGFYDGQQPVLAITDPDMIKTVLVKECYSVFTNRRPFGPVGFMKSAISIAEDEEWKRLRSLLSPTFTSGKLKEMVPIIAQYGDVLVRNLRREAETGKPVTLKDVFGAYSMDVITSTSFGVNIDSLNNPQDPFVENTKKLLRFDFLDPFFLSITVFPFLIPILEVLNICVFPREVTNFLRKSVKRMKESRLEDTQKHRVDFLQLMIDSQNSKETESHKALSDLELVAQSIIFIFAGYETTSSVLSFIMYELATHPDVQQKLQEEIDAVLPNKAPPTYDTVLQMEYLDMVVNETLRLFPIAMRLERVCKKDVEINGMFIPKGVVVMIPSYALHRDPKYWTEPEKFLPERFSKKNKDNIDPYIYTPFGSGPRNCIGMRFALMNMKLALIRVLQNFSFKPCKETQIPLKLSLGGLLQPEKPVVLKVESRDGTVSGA

[4] = Oral bioavailability in Sprague-Dawley rat at 30 mg/kg as 0.5% methocel suspension; assay type: ADME, organism-based; conditions: in vivo
[5] = system: Blood; assay: Metabolic stability in Sprague-Dawley rat whole blood assessed as conversion to (1R,2R)-2-((3-(((3R,4S)-N-cyclopropyl-4-(4-(2-(2,6-dichloro-4-methylphenoxy)ethoxy)phenyl)piperidine-3-carboxamido)methyl)-5-(3-methoxypropyl)phenoxy)methyl)cyclopropanecarboxylic acid after 20 mins; assay type: ADME, tissue-based
Outline: (§1)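 Prodrugs were incubated for 20 min in rat or human whole blood, or in rat or human liver S9 fraction (n = 2). The read-out was % conversion to the parent carboxylic acid.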

[6] = system: Liver; assay: Metabolic stability in Sprague-Dawley rat liver S9 fraction assessed as conversion to (1R,2R)-2-((3-(((3R,4S)-N-cyclopropyl-4-(4-(2-(2,6-dichloro-4-methylphenoxy)ethoxy)phenyl)piperidine-3-carboxamido)methyl)-5-(3-methoxypropyl)phenoxy)methyl)cyclopropanecarboxylic acid after 20 mins; assay type: ADME, subcellular; conditions: s9, 20 min; outline: as §1
[7] = AUC (0 to 24 hrs) in Sprague-Dawley rat at 30 mg/kg, po as 0.5% methocel suspension; assay type: ADME, organism-based; set-up: time < 24 hr, dose 30 mg/kg, route oral; conditions: plasma
[8] = system: Blood; assay: Metabolic stability in rhesus monkey whole blood assessed as conversion to (1R,2R)-2-((3-(((3R,4S)-N-cyclopropyl-4-(4-(2-(2,6-dichloro-4-methylphenoxy)ethoxy)phenyl)piperidine-3-carboxamido)methyl)-5-(3-methoxypropyl)phenoxy)methyl)cyclopropanecarboxylic acid after 20 mins; assay type: ADME, tissue-based, Macaca mulatta
[9] = system: Blood; assay: Metabolic stability in human whole blood assessed as conversion to (1R,2R)-2-((3-(((3R,4S)-N-cyclopropyl-4-(4-(2-(2,6-dichloro-4-methylphenoxy)ethoxy)phenyl)piperidine-3-carboxamido)methyl)-5-(3-methoxypropyl)phenoxy)methyl)cyclopropanecarboxylic acid after 20 mins; assay type: ADME, tissue-based; outline: as §1
[10] = target: Voltage-gated inwardly rectifying potassium channel KCNH2 (Homo sapiens, UniProt Q12809); assay: Binding affinity to human ERG
Sequence of Voltage-gated inwardly rectifying potassium channel KCNH2 (Q12809 whole entry): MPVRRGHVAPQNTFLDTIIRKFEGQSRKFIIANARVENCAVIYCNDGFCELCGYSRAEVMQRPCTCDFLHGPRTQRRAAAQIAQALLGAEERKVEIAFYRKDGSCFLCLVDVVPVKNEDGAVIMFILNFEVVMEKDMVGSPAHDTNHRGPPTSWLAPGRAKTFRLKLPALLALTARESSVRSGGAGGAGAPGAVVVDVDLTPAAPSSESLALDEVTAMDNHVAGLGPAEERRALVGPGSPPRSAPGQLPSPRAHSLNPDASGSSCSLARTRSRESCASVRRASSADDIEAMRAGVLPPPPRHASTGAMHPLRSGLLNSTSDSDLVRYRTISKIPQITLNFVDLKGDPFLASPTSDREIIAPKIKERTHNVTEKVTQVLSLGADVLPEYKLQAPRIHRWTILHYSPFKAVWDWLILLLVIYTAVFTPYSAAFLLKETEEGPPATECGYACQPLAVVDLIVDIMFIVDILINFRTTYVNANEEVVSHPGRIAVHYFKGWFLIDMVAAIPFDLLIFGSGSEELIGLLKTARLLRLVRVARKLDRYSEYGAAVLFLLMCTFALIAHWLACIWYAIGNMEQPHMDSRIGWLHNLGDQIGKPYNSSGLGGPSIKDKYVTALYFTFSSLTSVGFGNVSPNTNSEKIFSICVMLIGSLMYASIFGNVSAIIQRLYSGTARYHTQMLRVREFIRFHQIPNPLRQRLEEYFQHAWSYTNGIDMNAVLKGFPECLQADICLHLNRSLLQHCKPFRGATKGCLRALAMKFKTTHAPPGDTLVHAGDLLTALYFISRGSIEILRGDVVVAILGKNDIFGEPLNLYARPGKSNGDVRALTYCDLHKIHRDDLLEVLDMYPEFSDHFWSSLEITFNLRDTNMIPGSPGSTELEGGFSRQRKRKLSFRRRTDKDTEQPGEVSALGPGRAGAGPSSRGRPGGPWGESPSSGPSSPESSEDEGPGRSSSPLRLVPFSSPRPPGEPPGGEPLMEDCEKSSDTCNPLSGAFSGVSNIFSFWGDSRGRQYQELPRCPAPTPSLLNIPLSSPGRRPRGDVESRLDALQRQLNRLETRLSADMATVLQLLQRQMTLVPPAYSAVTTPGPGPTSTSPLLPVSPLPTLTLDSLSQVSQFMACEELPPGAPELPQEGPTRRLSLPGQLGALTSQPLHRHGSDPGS

[11] = AUC (0 to 24 hrs) in Beagle dog at 3 mg/kg, po in 0.5% methocel; assay type: ADME, organism-based, Canis lupus familiaris; set-up: time < 24 hr, dose 3 mg/kg, route oral; conditions: plasma
[12] = target: T2, Cytochrome P450 3A4; assay: Inhibition of human CYP3A4 in human liver microsomes assessed as formation of 6beta-hydroxy-testosterone using testosterone as substrate by high throughput mass spectrometry in absence of NADPH; assay type: ADME, Microsome
[13] = target: CYP3A4 (Homo sapiens, UniProt P08684); assay: Ratio of IC50 for human CYP3A4 in absence of NADPH to IC50 for human CYP3A4 preincubated for 30 mins in presence of NADPH; conditions: read-out: Ratio IC50
Sequence of CYP3A4 (P08684 whole entry): as the sequence (P08684 whole entry) above

[14] = Metabolic stability in dog whole blood assessed as conversion to (1R,2R)-2-((3-(((3R,4S)-N-cyclopropyl-4-(4-(2-(2,6-dichloro-4-methylphenoxy)ethoxy)phenyl)piperidine-3-carboxamido)methyl)-5-(3-methoxypropyl)phenoxy)methyl)cyclopropanecarboxylic acid after 20 mins; assay type: ADME, tissue-based, Canis lupus familiaris
[15] = system: Liver; assay: Metabolic stability in human liver S9 fraction assessed as conversion to (1R,2R)-2-((3-(((3R,4S)-N-cyclopropyl-4-(4-(2-(2,6-dichloro-4-methylphenoxy)ethoxy)phenyl)piperidine-3-carboxamido)methyl)-5-(3-methoxypropyl)phenoxy)methyl)cyclopropanecarboxylic acid after 20 mins; assay type: ADME, subcellular; conditions: s9, 20 min; outline: as §1
[16] = target: T1, Renin; assay: Inhibition of human recombinant renin in human citreated-plasma

Question: Which IC50 [1] does the source give for `CCOC(=O)[C@H]1C[C@@H]1COc1cc(CCCOC)cc(CN(C(=O)[C@H]2CNCC[C@@H]2c2ccc(OCCOc3c(Cl)cc(C)cc3Cl)cc2)C2CC2)c1` here?
Answer: 0.064 nM

Question: What about the bioavailability [2] of the same molecule?
Answer: 6%

Question: What about the IC50 [3] of the same molecule?
Answer: 1400 nM

Question: And the bioavailability [4]?
Answer: 52%

Question: What about the Activity [5] of the same molecule?
Answer: 99%

Question: And the Activity [6]?
Answer: 60%

Question: What about the AUC(0-t) at 24 h [7] of the same molecule?
Answer: 5700 nM·h

Question: What about the Activity [8] of the same molecule?
Answer: 15%

Question: What about the Activity [9] of the same molecule?
Answer: 3%

Question: And the Ki [10]?
Answer: 80 nM

Question: And the AUC(0-t) at 24 h [11]?
Answer: 10 nM·h

Question: What about the IC50 [12] of the same molecule?
Answer: 19300 nM

Question: And the IC50 shift [13]?
Answer: 14

Question: What about the Activity [14] of the same molecule?
Answer: 2%

Question: What about the Activity [15] of the same molecule?
Answer: 56%

Question: And the IC50 [16]?
Answer: 11 nM
